D1 mod: D1 dopamine receptor (human) allosteric modulation | actives 5.9% (n = 58,000) | B-score at 10 µM | P21728 | HEK293 D1, CRE-luciferase, dopamine EC30 potentiation; actives deviate in either direction;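 active = luminescence count or its row- and column-corrected plate score outside the 99.7% band of the plate's sample wells, on either side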
HePTP inhibitor: blocks human HePTP tyrosine phosphatase; P35236; recombinant HePTP phosphatase activity, OD absorbance; inhibition, % at 20 µM; actives 0.64% (n = 110,000); in the data active = inhibition above about 50%
M1 antagonist: M1 muscarinic receptor (rat) antagonism; P08482; CHO-M1 cells, Fluo-4 calcium, ACh EC80 antagonist mode; active compounds read low; B-score at 10 µM; actives 3.4% (n = 64,000);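 active = calcium fluorescence response, raw or row-and-column corrected B-score, differing from the plate sample mean either way at a set confidence level, mostly lower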
Target sequence (P08482 whole entry, looked up): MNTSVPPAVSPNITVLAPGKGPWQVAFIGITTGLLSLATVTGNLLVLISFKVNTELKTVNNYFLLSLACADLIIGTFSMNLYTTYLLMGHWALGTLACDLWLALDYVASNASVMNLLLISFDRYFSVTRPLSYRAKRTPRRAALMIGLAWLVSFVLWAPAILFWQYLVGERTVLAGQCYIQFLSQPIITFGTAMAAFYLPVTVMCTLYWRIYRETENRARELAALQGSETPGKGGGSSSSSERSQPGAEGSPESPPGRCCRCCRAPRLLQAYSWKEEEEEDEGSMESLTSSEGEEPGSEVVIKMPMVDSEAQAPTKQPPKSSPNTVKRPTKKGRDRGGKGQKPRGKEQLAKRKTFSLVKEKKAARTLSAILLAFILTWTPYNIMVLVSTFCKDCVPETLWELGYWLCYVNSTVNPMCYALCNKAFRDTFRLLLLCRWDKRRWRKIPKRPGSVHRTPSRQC
RORA act: activators of human nuclear receptor RORA; actives 1.5% (n = 65,000); P35398; CHO-K1 Gal4-RORA LBD luciferase reporter, luminescence; percent increase over mock-subtracted basal signal; AID 560; activation, % at 10 µM;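 active = activation above the mean of all tested compounds plus 3 SD, cut at about 49% in these data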
M1 agonist: agonists of M1 muscarinic receptor; actives 3% (n = 64,000); CHO-M1 cells, Fluo-4 calcium fluorescence, agonist mode; active compounds read high; B-score at 10 µM;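 active = fluorescence rise, raw or as B-score row- and column-corrected plate score, outside the 99.7% band of its plate's samples, either direction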
SF-1 act: activates the human nuclear receptor SF-1 | Q13285 | CHO-K1 Gal4-SF-1 LBD luciferase reporter; % increase over DMSO SF-1-specific signal | activation, % at 10 µM | actives 1.9% (n = 65,000);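 active = activation above the mean activation of all tested compounds plus 3 SD, cut at about 50% in these data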
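Test system: CHO-K1 cells co-transfected with Gal4 DBD–human SF-1 LBD, 5xGal4 luciferase reporter. Quantity: 4,000 cells per well. Compound: 10 µM only. Incubation: compound added 1 h post-seeding, 20 h exposure at 37 °C, 5% CO2. Detection: SteadyLite luciferase luminescence. Replication: one test per compound.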
M1 antag confirm: M1 muscarinic receptor (rat) antagonism, confirmed | shares compounds with M1 antagonist | CHO-M1 cells, Fluo-4 calcium, ACh EC80 antagonism; active compounds read low | calcium response (max-min fluorescence) at 10 µM | actives 43% (n = 1,700) | AID 677;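 active = calcium response below the same-plate mean of wells given acetylcholine alone at its 80%-effect dose, minus 3 SD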
mGluR4 antag: selectivity test for M1 antagonists: human mGluR4 receptor. shares compounds with M1 antagonist. CHO-mGluR4 calcium flux, Fluo-4 fluorescence, glutamate EC80; active compounds read low. fluorescence response (max-min) at 10 µM. actives 0.9% (n = 1,700);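 active = fluorescence response below the plate's average for near-maximal glutamate wells, less 3 SD of those wells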;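 note: raw unnormalized fluorescence span taken in the window right after glutamate addition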
Large screens that a line does not name were inactive (follow-up assays come after a bar, where shown). Only some compounds are listed: those with a hit (about 8.2% of all), similar ones and a draw of the others.

COc1ccc(OCC(=O)Nc2ccc(S(=O)(=O)N3CCOCC3)cc2)cc1	none
O=C1CC(c2ccc(F)cc2)Cc2nc(N3CCN(c4ccccc4)CC3)ncc21 (stereo not drawn)	none
c1ccc(Cn2nnc3c(N4CCC5(CC4)OCCO5)ncnc32)cc1	none
CCn1nc(C)c(NC(=O)CCCSc2nc(-c3ccco3)cc(C(F)(F)F)n2)c1C	none
Cc1ccc2c(c1)-c1c(cnn1CC(=O)O)CO2	none
Cc1cccn2c(=O)c3cc(C(N)=S)c(=N)n(CCCOC(C)C)c3nc12	M1 antagonist -3.32 (no result: D1 mod) | M1 antag confirm inactive | mGluR4 antag inactive
CCn1c(CNc2ccccc2Cl)nnc1SCC(=O)OC1CCCCC1	M1 antagonist -4.7 | M1 antag confirm 370 | mGluR4 antag inactive
CCOC(=O)c1c(-c2cccs2)csc1NC(=O)CCCC(=O)O	none
Cc1nnc(Sc2nc(Sc3nnc(C)s3)nc(N3CCN(C)CC3)n2)s1	none
CCCn1nc(NC(=O)c2ccco2)c2cc3ccc(C)cc3nc21	none
c1cnc(N2CC[N+]3(CCCC3)CC2)nc1	M1 antagonist -5 | M1 antag confirm 163 | mGluR4 antag inactive
Cc1cc2nc(SCCN3CCCC3)[nH]c2cc1C	M1 antagonist -1.9 (no result: D1 mod) | M1 antag confirm inactive | mGluR4 antag inactive
CCCC(C)c1nnc(NC(=O)C2CCCO2)s1 (stereo not drawn)	M1 antagonist -3.5 | M1 antag confirm 198 | mGluR4 antag inactive
CC(C)c1nc2oc3c(N4CCNCC4)ncnc3c2c2c1CCC2	M1 antagonist -2.9 | M1 antag confirm 292 | mGluR4 antag inactive
COc1ccc(Br)cc1S(=O)(=O)N1CC(C)OC(C)C1 (stereo not drawn)	none
N#C/C(C(=O)c1ccccc1)=C1/CCCCCN1	M1 antagonist -2.43, SF-1 act 60.7 | M1 antag confirm inactive | mGluR4 antag inactive
O=c1sc2ccccc2c(N2CCOCC2)c1[N+](=O)[O-]	none (no result: D1 mod, M1 antagonist, RORA act, M1 agonist, SF-1 act)
CCC(CC)C(=O)Nc1ccccc1[N+](=O)[O-]	none (no result: D1 mod, M1 antagonist, RORA act, M1 agonist, SF-1 act)
CCOC(=O)Nc1ccc2c(c1)N(C(=O)OCCN(C)C)c1ccccc1CC2	M1 antagonist -3.3 | M1 antag confirm 294 | mGluR4 antag inactive
Cn1c(SCC(=O)Nc2nccs2)nnc1-c1ccncc1	M1 antagonist -6.1 | M1 antag confirm inactive | mGluR4 antag inactive
CCCS(=O)(=O)N1CCCC(C(=O)NCCN2CCC(Cc3ccccc3)CC2)C1 (stereo not drawn)	M1 antagonist -2.37 | M1 antag confirm inactive | mGluR4 antag inactive
CCOC(=O)N1CCN(C(=O)c2ccc3c(=O)n4c(nc3c2)CCCCC4)CC1	M1 antagonist -5.3 | M1 antag confirm 300 | mGluR4 antag inactive
O=C(c1cc2nc3c(c(C(F)(F)F)n2n1)CCc1ccccc1-3)N1CCN2CCCC2C1 (stereo not drawn)	M1 antagonist -3.1 | M1 antag confirm 343 | mGluR4 antag inactive
Cc1cccc(-c2noc(-c3cccc([N+](=O)[O-])c3C)n2)c1	none (no result: D1 mod, M1 antagonist, RORA act, M1 agonist, SF-1 act)
CCN1CCN(c2nc3c(c(=O)n(C)c(=O)n3C)n2Cc2cccc3ccccc23)CC1	M1 antagonist -3.3 (no result: D1 mod) | M1 antag confirm 429 | mGluR4 antag inactive
Cc1cc(NC(=O)CSc2nc(-c3ccco3)cc(C(F)(F)F)n2)no1	none (no result: HePTP inhibitor)
Cc1ccc(SCCCCN2C(=O)NC(C)(C)C2=O)cc1	M1 antagonist -2.06 | M1 antag confirm inactive | mGluR4 antag inactive
COc1ccc(OC)c(NC(=O)Cn2cc(C(=O)c3ccco3)c3ccccc32)c1	none
CC(=O)OCc1c(COC(C)=O)[n+](=O)c2ccccc2n1[O-]	M1 antagonist -2.6 (no result: D1 mod) | M1 antag confirm inactive | mGluR4 antag inactive
CCc1ccc(NC(=O)c2cc(CC(C)C)on2)cc1	none
COC(=O)N(C)CCCC1(C)C(=O)N(C)c2ccc(O)cc21 (stereo not drawn)	M1 antagonist -4.8 | M1 antag confirm inactive | mGluR4 antag inactive
CCc1nc(-c2ccc(-c3ccc(OC)cc3)nc2OC)no1	none
Cc1nc2c(C(=O)N3CCN(c4ccccn4)CC3)cnn2c(C)c1Cc1cccc(Cl)c1	M1 antagonist -2.33 | M1 antag confirm inactive | mGluR4 antag inactive
O=c1c2ccc(-c3nnc4n3-c3ccccc3SC4)cc2nc2n1CCCCC2	none
CC(=O)c1c(C)n(-c2ccc(N(C)C)cc2)c2ccc(O)cc12	none (no result: D1 mod, M1 antagonist, RORA act, M1 agonist, SF-1 act)
c1cc2c(cc1C1CCCN1)OCCCO2 (stereo not drawn)	M1 antagonist -3.7 (no result: D1 mod) | M1 antag confirm 513 | mGluR4 antag inactive
COc1cc(C=C2C(=O)N(C)C(=O)N(C)C2=O)cc(Br)c1OCc1ccccc1	none (no result: D1 mod, M1 antagonist, RORA act, M1 agonist, SF-1 act)
COC(=O)c1ccc(CSc2nnnn2C)o1	M1 antagonist -3.1 | M1 antag confirm 399 | mGluR4 antag inactive
CC1=C(C(=O)Nc2ccccc2)C(c2ccc(Cl)cc2)C(C(=O)Nc2ccccc2)=C(C)N1	none (no result: D1 mod, M1 antagonist, RORA act, M1 agonist, SF-1 act)
CCc1ccccc1NC(=O)CC1Sc2ccccc2NC1=O (stereo not drawn)	none (no result: D1 mod, M1 antagonist, RORA act, M1 agonist, SF-1 act)
Cc1ccc(OCC(=O)Nc2ccc(N3CCCC3)cc2)cc1C	M1 antagonist -3.64 | M1 antag confirm inactive | mGluR4 antag inactive
CC(=O)CC(=O)NC(=NC1CCCCC1)Nc1nc(C)cc(C)n1	M1 antagonist -2.9 | M1 antag confirm inactive | mGluR4 antag inactive
CCN1C=C(Cc2cccs2)C2=C(C1)C(c1cccs1)C(C#N)=C(N)O2 (stereo not drawn)	M1 antagonist -3.84 | M1 antag confirm inactive | mGluR4 antag 170
CN(C)c1ccc(-c2nn3c(-c4ccccc4Cl)nnc3s2)cc1	M1 antagonist -5.9 (no result: HePTP inhibitor) | M1 antag confirm inactive | mGluR4 antag inactive
Cc1onc(-c2ccccc2Cl)c1C(=O)Nc1ccc(-c2nnc3n2CCCCC3)cc1	M1 antagonist -2.3 | M1 antag confirm 408 | mGluR4 antag inactive
C=CCn1c(SCc2ccccc2C#N)nnc1-c1cc(Br)ccc1O	M1 antagonist -3.8 | M1 antag confirm 330 | mGluR4 antag inactive
C=CCN1C(=O)/C(=C\c2cc(Cl)c(O)c(OCC)c2)C(=O)NC1=S	none (no result: D1 mod, M1 antagonist, RORA act, M1 agonist, SF-1 act)
Cc1nc2cc(CO)ccc2n1C	M1 antagonist -5.1 | M1 antag confirm inactive | mGluR4 antag inactive
O=C(CC(=S)c1cccs1)c1ccncc1	none (no result: D1 mod, M1 antagonist, RORA act, M1 agonist, SF-1 act)
CC1(C)Cc2c(C#N)c(N)sc(=S)c2CS1	none
Cc1csc(NC(=O)c2ccccc2C(=O)O)n1	M1 antagonist -3 | M1 antag confirm inactive | mGluR4 antag inactive
CCOc1ccc(NC(=O)CN(c2ccc(C)cc2)S(=O)(=O)c2ccc(OCC)cc2)cc1	none (no result: D1 mod, M1 antagonist, RORA act, M1 agonist, SF-1 act)
